Data set [1] in a line: folding enthalpy; higher = less favourable; fluorescence melt of hairpins on a sequencing array, two-state fit. The settings on record: sodium 0.088 M. The method, boiled down:
(§1)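 Cy3 signals were normalised both to pre-quench Cy3 and to control constructs. They came from library hairpins carrying annealed Cy3 and quencher oligos on a sequenced MiSeq flow cell, imaged in 50 mM Na-HEPES pH 8.0, 25 mM NaCl, in 2.5 °C steps up to 60 °C. Bootstrapped two-state fits gave melting temperature and folding enthalpy, and four replicates were combined by inverse variance. Fitted temperatures were then raised by 9.35 °C to match UV melts.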

Data set [2] in a line: melting temperature; fluorescence melt of hairpins on a sequencing array, two-state fit, raised by 9.35 °C to match UV melts. Particulars: sodium 0.088 M. The method, boiled down: as §1

Among the data in the array DNA melting data of Ke et al. (doi:10.1101/2024.01.08.574731) are folding enthalpy and Tm values, retold here.

With GCGATGCGAAAGCACGC (((.(((....)))))), the folding enthalpy in data set [1] is -97.9 kJ/mol. The Tm in data set [2] is 68.4 °C.

As to GACGTTACGAAAGTAGTC (((..(((....)))))), in data set [1], the folding enthalpy was -114 kJ/mol. Besides, in data set [2], the Tm stood at 44.2 °C.

As for GATCACCGCGGTGATC ((((((....)))))), the folding enthalpy in data set [1] was -185 kJ/mol. In addition, the Tm in data set [2] was 67.2 °C.

As for GATCTTATGCAAGATC ((((((....)))))), the folding enthalpy in data set [1] is -153 kJ/mol. In data set [2], the Tm turned out to be 43 °C.

On to GTTATTCGAAAGAAGAAC (((.(((....))).))), for which the folding enthalpy in data set [1] is -118 kJ/mol. Moreover, the Tm in data set [2] was found to be 42.7 °C.

Turning to GACTACGAAAGTAAGTC ((((((....))).))), the folding enthalpy in data set [1] was -123 kJ/mol. For the same sequence, in data set [2], the Tm was found to be 47.1 °C.

Take GCGATTCGAAAGAAACGC (((.(((....))).))): the folding enthalpy in data set [1] was -198 kJ/mol. Moreover, the Tm in data set [2] worked out at 55.7 °C.

As for GGCCTCGAAAGAGTCGCC ((((((....)))..))), in data set [1], the folding enthalpy is -97.6 kJ/mol. In addition, the Tm in data set [2] worked out at 45 °C.

In the case of GATCGAAGCTTCGATC ((((((....)))))), the folding enthalpy in data set [1] is -208 kJ/mol. For the same sequence, in data set [2], the Tm was found to be 56.5 °C.

Turning to GATTACGGAAACGCAATC ((((.((....)).)))), the folding enthalpy in data set [1] is -116 kJ/mol. Also, the Tm in data set [2] was 37.4 °C.

Regarding GATATTCCGAAAGGAATC (((..(((....)))))), in data set [1], the folding enthalpy is -47.5 kJ/mol. Besides, in data set [2], the Tm was 32.7 °C.

As to GCTCCCGAAAGGGTCAGC ((((((....)))..))), in data set [1], the folding enthalpy was -56.6 kJ/mol. Besides, the Tm in data set [2] came out at 41 °C.

CGGCTCCGGAAACGGCCG (((..(((....)))))): in data set [1], the folding enthalpy was -113 kJ/mol. Moreover, the Tm in data set [2] was found to be 50.3 °C.

For GGTTTCTCGAAAGAGACC (((..(((....)))))), the folding enthalpy in data set [1] was -78.7 kJ/mol. Besides, the Tm in data set [2] turned out to be 32.6 °C.

Regarding GCTCCCGAAAGGGGCAGC ((((((....)))..))), the folding enthalpy in data set [1] is -52.3 kJ/mol. For the same sequence, the Tm in data set [2] was found to be 49.8 °C.

Regarding GCGCTGCGAAAGCTTCGC (((..((....))..))), in data set [1], the folding enthalpy was -86.4 kJ/mol. The Tm in data set [2] worked out at 54.9 °C.

Turning to GTGAATCGAAAGATCAC (((.(((....)))))), the folding enthalpy in data set [1] was -110 kJ/mol. For the same sequence, the Tm in data set [2] is 45.3 °C.

Regarding GGTGTGGCGAAAGCCACC (((..(((....)))))), the folding enthalpy in data set [1] was -31.1 kJ/mol. In addition, in data set [2], the Tm was determined as 49 °C.

Consider GACTGGCCGAAAGGCGTC (((..(((....)))))), for which the folding enthalpy in data set [1] is -49.2 kJ/mol. Also, the Tm in data set [2] turned out to be 50.8 °C.

GTAAAGTCGAAAGACTAC (((..(((....)))))): the folding enthalpy in data set [1] was -49 kJ/mol. Further, in data set [2], the Tm was found to be 31.9 °C.

Consider GGGGTTCCGAAAGGACCC (((..(((....)))))), for which the folding enthalpy in data set [1] is -137 kJ/mol. Besides, in data set [2], the Tm worked out at 56.2 °C.

Take GCACTGCGAAAGCTGGGC ((.(.((....)).).)): the folding enthalpy in data set [1] is -153 kJ/mol. The Tm in data set [2] stood at 64.3 °C.

GTGCTCGAAAGAGTACAC ((((((....)))..))): the folding enthalpy in data set [1] is -60 kJ/mol. Moreover, in data set [2], the Tm came to 49.7 °C.

As to GATTAGGGAAACCTGATC (((.(((....))).))), the folding enthalpy in data set [1] was -101 kJ/mol. For the same sequence, in data set [2], the Tm amounted to 38 °C.

Regarding AAGCTGAAAAGCTT (((((....))))), in data set [1], the folding enthalpy is -88.2 kJ/mol. Moreover, the Tm in data set [2] is 49.3 °C.

As to GCGTAAATACGC ((((....)))), the folding enthalpy in data set [1] was -106 kJ/mol. Also, the Tm in data set [2] was determined as 50 °C.

Take TGAACGAAAGTTCA (((((....))))): the folding enthalpy in data set [1] is -86.4 kJ/mol. For the same sequence, in data set [2], the Tm stood at 53.3 °C.

Regarding GCGTTTAACGC ((((...)))), in data set [1], the folding enthalpy is -89.4 kJ/mol. Besides, in data set [2], the Tm came out at 56.6 °C.

For the sequence GGTAGTGGAAACGCTATC (.(((.(....).))).), in data set [1], the folding enthalpy was -65.5 kJ/mol. Also, the Tm in data set [2] came to 30.8 °C.

Turning to GGCGCAACGAAAGTTGCC (((..(((....)))))), the folding enthalpy in data set [1] was -34.7 kJ/mol. In addition, the Tm in data set [2] stood at 47 °C.

As for GTACAGCGAAAGCTTTAC (((.(((....))).))), the folding enthalpy in data set [1] was -103 kJ/mol. For the same sequence, the Tm in data set [2] is 39.6 °C.

For the sequence GCGTCGCGAAAGCGTGGC ((..(((....)))..)), the folding enthalpy in data set [1] is -62.2 kJ/mol. Moreover, the Tm in data set [2] was 49.8 °C.

For GTCTGGCGAAAGCCGAC (((.(((....)))))), in data set [1], the folding enthalpy is -66.9 kJ/mol. The Tm in data set [2] turned out to be 55.8 °C.

Take GTCTTCGGAAACGAAGAC (((((((....))))))): in data set [1], the folding enthalpy is -128 kJ/mol. The Tm in data set [2] is 64.8 °C.

Take GATCGCGAAAGCGGGATC ((((((....)))..))): in data set [1], the folding enthalpy is -59 kJ/mol. Further, in data set [2], the Tm was found to be 45.5 °C.

As for GATCTTGGGGAAGATC ((((((....)))))), the folding enthalpy in data set [1] was -122 kJ/mol. Also, the Tm in data set [2] worked out at 40.8 °C.

As for GTTCCTGAAAAGGAAC ((((((....)))))), the folding enthalpy in data set [1] is -131 kJ/mol. Moreover, in data set [2], the Tm is 57.1 °C.

For the sequence GGAGCCCGAAAGGGTTCC (((.(((....))).))), the folding enthalpy in data set [1] is -108 kJ/mol. The Tm in data set [2] was found to be 68.4 °C.

On to GTGGCCGGAAACGGCTAC ((.((((....)))).)), for which, in data set [1], the folding enthalpy was -85.4 kJ/mol. Moreover, the Tm in data set [2] was 60.3 °C.

With GGATTGGGAAACCAACCC ((.((((....)))).)), the folding enthalpy in data set [1] was -132 kJ/mol. Also, the Tm in data set [2] was 41.2 °C.

Take GGACACGAAAGTGGTCC ((((((....))).))): the folding enthalpy in data set [1] was -90.6 kJ/mol. Moreover, the Tm in data set [2] stood at 57 °C.

On to GGCCTCGAAAGAGAGCC ((((((....))).))), for which, in data set [1], the folding enthalpy was -157 kJ/mol. Also, the Tm in data set [2] was 58.1 °C.

In the case of GGGTCAGAAATGACCC ((((((....)))))), the folding enthalpy in data set [1] was -144 kJ/mol. Also, the Tm in data set [2] was 65.1 °C.

As to GCGGAAGCCCGC ((((....)))), the folding enthalpy in data set [1] is -58.4 kJ/mol. Moreover, the Tm in data set [2] is 57.3 °C.

Regarding GCGCTGCGAAAGCATTGC ((..(((....)))..)), the folding enthalpy in data set [1] is -72.2 kJ/mol. In data set [2], the Tm was determined as 41.1 °C.

GCTGGCGAAAGCCCAGC ((((((....))).))): the folding enthalpy in data set [1] is -96.7 kJ/mol. Also, the Tm in data set [2] amounted to 65.7 °C.

Take GCACCCGAAAGGGTTTGC ((((((....)))..))): in data set [1], the folding enthalpy is -55.1 kJ/mol. Moreover, the Tm in data set [2] came to 41.6 °C.

As for GTCTTCGAAAGAACGGAC ((((((....)))..))), the folding enthalpy in data set [1] is -61 kJ/mol. Moreover, in data set [2], the Tm came out at 30.4 °C.

Regarding GCCGTGCGAAAGCTCTGC ((.(.((....)).).)), the folding enthalpy in data set [1] was -51 kJ/mol. In data set [2], the Tm turned out to be 37.7 °C.

Consider GGTCATGGAAACATGACC (((((((....))))))), for which, in data set [1], the folding enthalpy was -217 kJ/mol. The Tm in data set [2] stood at 65.5 °C.

In the case of GTGGTAACGAAAGTTCAC (((..(((....)))))), the folding enthalpy in data set [1] was -44.9 kJ/mol. Besides, the Tm in data set [2] stood at 35.7 °C.

Regarding GGATTGGGAAACCGATCC ((((.((....)).)))), the folding enthalpy in data set [1] was -170 kJ/mol. Further, the Tm in data set [2] stood at 51 °C.

Consider GCAATTGGAAACAGTTGC ((((.((....)).)))), for which the folding enthalpy in data set [1] was -139 kJ/mol. Further, the Tm in data set [2] worked out at 47 °C.

GTCGGGGGAAACCTCGGC (.((.((....)).)).): the folding enthalpy in data set [1] is -148 kJ/mol. Besides, the Tm in data set [2] turned out to be 44.9 °C.

For the sequence GTTCAGGCGAAAGCCAAC (((..(((....)))))), the folding enthalpy in data set [1] is -37.4 kJ/mol. The Tm in data set [2] was 26.1 °C.
